Where a SMILES comes first, the peptide text is derived from it. Bridges are numbered along the chain shown (N, C = ends).
How the values were obtained:
Homo sapiens [1] = species: Homo sapiens; experiment: Concentration required to inhibit the rate of platelet aggregation by 50% was determined with human gel filtered platelets (GFP); type: functional
Procedure, shortened: (§1)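 Light-transmittance aggregometry at 37 °C on human gel-filtered platelets (2 × 10^8 platelets/mL) with 0.1 mg/mL human fibrinogen and 1 mM CaCl2; 10 μM ADP added last to start aggregation.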

Canis familiaris [2] = experiment: Ex vivo antiplatelet activity was assessed following oral administration at a dose of 1 mg/kg to dogs in the presence of 10 uM of ADP and 1 uM of epinephrine at 40 min; type: functional; conditions: Canis lupus familiaris
Procedure, shortened: (§2)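 Four conscious mongrel dogs in slings, single oral 1.0 mg/kg crystalline solid in gelatin capsules; citrated venous blood (3.8% citrate) taken at baseline and 20–1440 min. PRP aggregation to ADP or collagen, each with 1 μM epinephrine, as % inhibition vs baseline. Mean ± SEM, n = 4.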

Canis familiaris [3] = experiment: Ex vivo antiplatelet activity was assessed following oral administration at a dose of 1 mg/kg to dogs in the presence of […] and 1 uM of epinephrine at 300 min; type: functional; conditions: Canis lupus familiaris, 5 h; procedure, shortened: as §2
Homo sapiens [4] = species: Homo sapiens; experiment: In vitro concentration required to inhibit the rate of human platelet aggregation (in platelet rich plasma) by 50% was determined in presence of 10 uM of epinephrine; type: functional
Procedure, shortened: (§3)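 PRP from blood spun at 150g for 5 min, count set to 200 000 cells/mm3 with PPP; 300 μL held 3 min at 37 °C before agonist. Aggregation read as % change in light transmission, PPP = 100%; inhibition relative to baseline response. Mean ± SE, n = 3–7.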

Canis familiaris [5] = experiment: Ex vivo antiplatelet activity was assessed following oral administration at a dose of 1 mg/kg to dogs in the presence of 10 uM of ADP and 1 uM of epinephrine at 1440 min; type: functional; conditions: Canis lupus familiaris, 24 h; procedure, shortened: as §2
Homo sapiens [6] = species: Homo sapiens; experiment: Concentration required to inhibit platelet aggregation by 50%; type: functional; procedure, shortened: as §1
Canis familiaris [7] = experiment: Ex vivo antiplatelet activity was assessed following oral administration at a dose of 1 mg/kg to dogs in the presence of 10 uM of ADP and 1 uM of epinephrine at 0 min; type: functional; conditions: Canis lupus familiaris, 0 h; procedure, shortened: as §2
Canis familiaris [8] = experiment: Ex vivo antiplatelet activity was assessed following oral administration at a dose of 1 mg/kg to dogs in the presence of […] and 1 uM of epinephrine at 20 min; type: functional; conditions: Canis lupus familiaris; procedure, shortened: as §2
[9] = In vitro concentration required to inhibit the rate of chimp platelet aggregation (in platelet rich plasma) by 50% was determined in presence of 10 ug/mL of collagen; type: functional; conditions: Pan troglodytes; procedure, shortened: as §3
Canis familiaris [10] = experiment: Ex vivo antiplatelet activity was assessed following oral administration at a dose of 1 mg/kg to dogs in the presence of 10 uM of collagen and 1 uM of epinephrine at 350 min; type: functional; conditions: Canis lupus familiaris; procedure, shortened: as §2
Canis familiaris [11] = experiment: Ex vivo antiplatelet activity was assessed following oral administration at a dose of 1 mg/kg to dogs in the presence of 10 uM of ADP and 1 uM of epinephrine at 70 min; type: functional; conditions: Canis lupus familiaris; procedure, shortened: as §2
Canis familiaris [12] = experiment: Ex vivo antiplatelet activity was assessed following oral administration at a dose of 1 mg/kg to dogs in the presence of 10 uM of ADP and 1 uM of epinephrine at 250 min; type: functional; conditions: Canis lupus familiaris; procedure, shortened: as §2
Canis familiaris [13] = species: Canis familiaris; experiment: Whole blood platelet count was determined in 10e3/uL; type: functional, Canis lupus familiaris
Procedure, shortened: (§4)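 Dogs given 1.0 mg/kg orally by capsule (n = 4); 1 mL citrated venous blood per time point (baseline to 1440 min) counted on an automated hematology analyzer; reported as 10^3/μL and Δ% from baseline, mean ± SEM.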

Canis familiaris [14] = experiment: Ex vivo antiplatelet activity was assessed following oral administration at a dose of 1 mg/kg to dogs in the presence of 10 uM of ADP and 1 uM of epinephrine at 350 min; type: functional; conditions: Canis lupus familiaris; procedure, shortened: as §2
Canis familiaris [15] = species: Canis familiaris; experiment: In vitro concentration required to inhibit the rate of dog platelet aggregation (in platelet rich plasma) by 50% was determined in presence of 10 ug/mL of collagen and 1 uM of epinephrine; type: functional; conditions: Canis lupus familiaris; procedure, shortened: as §3
Canis familiaris [16] = experiment: Ex vivo antiplatelet activity was assessed following oral administration at a dose of 1 mg/kg to dogs in the presence of […] and 1 uM of epinephrine at 250 min; type: functional; conditions: Canis lupus familiaris; procedure, shortened: as §2
Canis familiaris [17] = experiment: Ex vivo antiplatelet activity was assessed following oral administration at a dose of 1 mg/kg to dogs in the presence of […] and 1 uM of epinephrine at 1440 min; type: functional; conditions: Canis lupus familiaris, 24 h; procedure, shortened: as §2
Canis familiaris [18] = experiment: Ex vivo antiplatelet activity was assessed following oral administration at a dose of 1 mg/kg to dogs in the presence of 10 uM of ADP and 1 uM of epinephrine at 200 min; type: functional; conditions: Canis lupus familiaris; procedure, shortened: as §2
Canis familiaris [19] = experiment: Ex vivo antiplatelet activity was assessed following oral administration at a dose of 1 mg/kg to dogs in the presence of 10 uM of collagen and 1 uM of epinephrine at 40 min; type: functional; conditions: Canis lupus familiaris; procedure, shortened: as §2
Homo sapiens [20] = species: Homo sapiens; experiment: In vitro concentration required to inhibit the rate of human platelet aggregation (in platelet rich plasma) by 50% was determined in presence of 10 ug/mL of collagen; type: functional; procedure, shortened: as §3
Canis familiaris [21] = experiment: Ex vivo antiplatelet activity was assessed following oral administration at a dose of 1 mg/kg to dogs in the presence of […] and 1 uM of epinephrine at 150 min; type: functional; conditions: Canis lupus familiaris, 2.5 h; procedure, shortened: as §2
Canis familiaris [22] = experiment: Ex vivo antiplatelet activity was assessed following oral administration at a dose of 1 mg/kg to dogs in the presence of 10 uM of ADP and 1 uM of epinephrine at 90 min; type: functional; conditions: Canis lupus familiaris, 1.5 h; procedure, shortened: as §2
Canis familiaris [23] = experiment: Ex vivo antiplatelet activity was assessed following oral administration at a dose of 1 mg/kg to dogs in the presence of 10 uM of ADP and 1 uM of epinephrine at 20 min; type: functional; conditions: Canis lupus familiaris; procedure, shortened: as §2
Canis familiaris [24] = experiment: Ex vivo antiplatelet activity was assessed following oral administration at a dose of 1 mg/kg to dogs in the presence of […] and 1 uM of epinephrine at 0 min; type: functional; conditions: Canis lupus familiaris, 0 h; procedure, shortened: as §2
Canis familiaris [25] = experiment: Ex vivo antiplatelet activity was assessed following oral administration at a dose of 1 mg/kg to dogs in the presence of 10 uM of ADP and 1 uM of epinephrine at 150 min; type: functional; conditions: Canis lupus familiaris, 2.5 h; procedure, shortened: as §2
Canis familiaris [26] = experiment: Ex vivo antiplatelet activity was assessed following oral administration at a dose of 1 mg/kg to dogs in the presence of […] and 1 uM of epinephrine at 70 min; type: functional; conditions: Canis lupus familiaris; procedure, shortened: as §2
Canis familiaris [27] = experiment: Ex vivo antiplatelet activity was assessed following oral administration at a dose of 1 mg/kg to dogs in the presence of 10 uM of collagen and 1 uM of epinephrine at 90 min; type: functional; conditions: Canis lupus familiaris, 1.5 h; procedure, shortened: as §2
Canis familiaris [28] = species: Canis familiaris; experiment: In vitro concentration required to inhibit the rate of dog platelet aggregation (in platelet rich plasma) by 50% was determined in presence of 10 uM of ADP and 1 uM of epinephrine; type: functional; conditions: Canis lupus familiaris; procedure, shortened: as §3
Homo sapiens [29] = species: Homo sapiens; experiment: In vitro concentration required to inhibit the rate of human platelet aggregation (in platelet rich plasma) by 50% was determined in presence of 0.5 U/mL of thrombin and 1 mM GPRP; type: functional; procedure, shortened: as §3
Canis familiaris [30] = experiment: Ex vivo antiplatelet activity was assessed following oral administration at a dose of 1 mg/kg to dogs in the presence of […] and 1 uM of epinephrine at 200 min; type: functional; conditions: Canis lupus familiaris; procedure, shortened: as §2
Canis familiaris [31] = experiment: Ex vivo antiplatelet activity was assessed following oral administration at a dose of 1 mg/kg to dogs in the presence of 10 uM of collagen and 1 uM of epinephrine at 480 min; type: functional; conditions: Canis lupus familiaris, 8 h; procedure, shortened: as §2
Canis familiaris [32] = species: Canis familiaris; experiment: Whole blood platelet count was determined as delta% from baseline; type: functional, Canis lupus familiaris; procedure, shortened: as §4
Canis familiaris [33] = experiment: Ex vivo antiplatelet activity was assessed following oral administration at a dose of 1 mg/kg to dogs in the presence of 10 uM of ADP and 1 uM of epinephrine at 480 min; type: functional; conditions: Canis lupus familiaris, 8 h; procedure, shortened: as §2
Homo sapiens [34] = species: Homo sapiens; experiment: In vitro concentration required to inhibit the rate of human platelet aggregation (in platelet rich plasma) by 50% was determined in presence of 10 uM of ADP; type: functional; procedure, shortened: as §3
[35] = In vitro concentration required to inhibit the rate of chimp platelet aggregation (in platelet rich plasma) by 50% was determined in presence of 20 uM of ADP; type: functional; conditions: Pan troglodytes; procedure, shortened: as §3
Canis familiaris [36] = experiment: Ex vivo antiplatelet activity was assessed following oral administration at a dose of 1 mg/kg to dogs in the presence of 10 uM of ADP and 1 uM of epinephrine at 300 min; type: functional; conditions: Canis lupus familiaris, 5 h; procedure, shortened: as §2

SMILES: O=C(O)CCNC(=O)CN1CCC[C@@H](CCC2CCNCC2)C1=O
- IC50 (Homo sapiens [1]): 0.083 µM

SMILES: O=C(O)CCNC(=O)CNC(=O)CCCC1CCNCC1
- IC50 (Homo sapiens [1]): 8.4 µM

SMILES: C[C@@H](CC(=O)O)NC(=O)CN1CCC[C@@H](CCC2CCNCC2)C1=O
- IC50 (Homo sapiens [1]): 7.8 µM

SMILES: C[C@H](CC(=O)O)NC(=O)CN1CCC[C@@H](CCC2CCNCC2)C1=O
- inhibition in vivo at 1 mg/kg (Canis familiaris [2]): 86%
- inhibition in vivo at 1 mg/kg (Canis familiaris [3]): 67%
- IC50 (Homo sapiens [4]): 0.036 µM
- inhibition in vivo at 1 mg/kg (Canis familiaris [5]): 2%
- IC50 (Homo sapiens [6]): 0.032 µM
- inhibition in vivo at 1 mg/kg (Canis familiaris [7]): 0%
- IC50 (Homo sapiens [1]): 0.032 µM
- inhibition in vivo at 1 mg/kg (Canis familiaris [8]): 48%
- IC50 [9]: 0.04 µM
- inhibition in vivo at 1 mg/kg (Canis familiaris [10]): 54%
- inhibition in vivo at 1 mg/kg (Canis familiaris [11]): 93%
- inhibition in vivo at 1 mg/kg (Canis familiaris [12]): 90%
- Platelet count (Canis familiaris [13]): 322000 µL⁻¹
- inhibition in vivo at 1 mg/kg (Canis familiaris [14]): 81%
- IC50 (Canis familiaris [15]): 0.04 µM
- inhibition in vivo at 1 mg/kg (Canis familiaris [16]): 72%
- inhibition in vivo at 1 mg/kg (Canis familiaris [17]): 3%
- inhibition in vivo at 1 mg/kg (Canis familiaris [18]): 94%
- inhibition in vivo at 1 mg/kg (Canis familiaris [19]): 79%
- IC50 (Homo sapiens [20]): 0.067 µM
- inhibition in vivo at 1 mg/kg (Canis familiaris [21]): 94%
- inhibition in vivo at 1 mg/kg (Canis familiaris [22]): 96%
- inhibition in vivo at 1 mg/kg (Canis familiaris [23]): 50%
- inhibition in vivo at 1 mg/kg (Canis familiaris [24]): 0%
- inhibition in vivo at 1 mg/kg (Canis familiaris [25]): 96%
- inhibition in vivo at 1 mg/kg (Canis familiaris [26]): 79%
- inhibition in vivo at 1 mg/kg (Canis familiaris [27]): 75%
- IC50 (Canis familiaris [28]): 0.041 µM
- IC50 (Homo sapiens [29]): 0.027 µM
- inhibition in vivo at 1 mg/kg (Canis familiaris [30]): 78%
- inhibition in vivo at 1 mg/kg (Canis familiaris [31]): 31%
- Delta (Canis familiaris [32]): -0.5% [middle of 10 runs]
- inhibition in vivo at 1 mg/kg (Canis familiaris [33]): 63%
- IC50 (Homo sapiens [34]): 0.023 µM
- IC50 [35]: 0.042 µM
- inhibition in vivo at 1 mg/kg (Canis familiaris [36]): 91%

SMILES: CC(=O)N[C@H]1CSSC[C@@H](C(=O)O)NC(=O)[C@H](CC(=O)O)NC(=O)CNC(=O)[C@H](CCCN=C(N)N)NC1=O (Ac-CRGDC-OH; disulfide 1-5)
- IC50 (Homo sapiens [1]): 0.68 µM
